Experimental data: ChEMBL document CHEMBL5532760, “Synergy between the clavanins as a weapon against multidrug-resistant Enterobacter cloacae” (2024)
Values after ≈ are worked out from the molar mass of the structure shown. Values joined by “and” are separate entries in the source; they are usually repeats but may differ in a detail not shown here. Equal values may be shown once. Where a SMILES comes first, the peptide text is derived from it. [ ]: non-standard residue; d: D form. Dopa = N[C@@H](Cc1ccc(O)c(O)c1)C(=O)O

What was measured:
Enterobacter cloacae [1] = assay: Antibacterial activity against Enterobacter cloacae 0136 at pH 5.5 incubated for 18 to 20 hrs by broth microdilution method; type: functional; conditions: time 18-20 hrs
Method in brief: (§1)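 E. cloacae AR#0136 grown at 37 °C with shaking at 234 rpm to mid-log (OD600 0.4–0.6) in MHB. For pH 5.5 the medium was adjusted with 0.1 M HCl before autoclaving; the pH 7.4 medium was not adjusted. Peptides were twofold serially diluted; final inoculum 5×10^5 CFU/mL; 37 °C for 18–20 h. MIC taken as the lowest concentration with no visible growth.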

Enterobacter cloacae [2] = assay: Antibacterial activity against Enterobacter cloacae 0136 at pH 7.4 incubated for 18 to 20 hrs by broth microdilution method; type: functional; conditions: time 18-20 hrs; method in brief: as §1

| Molecule | MIC (Enterobacter cloacae [1]) | MIC (Enterobacter cloacae [2]) |
| --- | --- | --- |
| CC[C@H](C)[C@H](NC(=O)[C@H](CCCCN)NC(=O)CNC(=O)[C@H](CC(C)C)NC(=O)[C@H](CC(C)C)NC(=O)[C@H](Cc1cnc[nH]1)NC(=O)[C@H](Cc1ccccc1)NC(=O)[C@@H](N)C(C)C)C(=O)N[C@H](C(=O)N[C@@H](Cc1cnc[nH]1)C(=O)N[C@@H](Cc1cnc[nH]1)C(=O)N[C@H](C(=O)NCC(=O)N[C@@H](CC(N)=O)C(=O)N[C@@H](Cc1ccccc1)C(=O)N[C@H](C(=O)N[C@@H](Cc1ccc(O)c(O)c1)C(=O)NCC(=O)N[C@@H](Cc1ccccc1)C(=O)N[C@@H](CO)C(=O)N[C@@H](Cc1cnc[nH]1)C(=O)N[C@H](C(=O)N[C@@H](Cc1ccccc1)C(=O)O)C(C)C)C(C)C)C(C)C)[C@@H](C)CC | 46 µg/mL (≈ 17.1 µM) | > 128 µM and 372 µg/mL |
| CC[C@H](C)[C@H](NC(=O)[C@H](CCCNC(=N)N)NC(=O)CNC(=O)[C@H](CC(C)C)NC(=O)[C@H](CC(C)C)NC(=O)[C@H](CCCCN)NC(=O)[C@H](Cc1ccccc1)NC(=O)[C@H](C)N)C(=O)N[C@H](C(=O)N[C@@H](Cc1cnc[nH]1)C(=O)N[C@@H](Cc1cnc[nH]1)C(=O)N[C@H](C(=O)NCC(=O)N[C@@H](CC(N)=O)C(=O)N[C@@H](Cc1ccccc1)C(=O)N[C@H](C(=O)N[C@@H](Cc1ccc(O)c(O)c1)C(=O)NCC(=O)N[C@@H](Cc1ccccc1)C(=O)N[C@@H](CO)C(=O)N[C@@H](Cc1cnc[nH]1)C(=O)N[C@H](C(=O)N[C@@H](Cc1ccccc1)C(=O)O)C(C)C)C(C)C)C(C)C)[C@@H](C)CC (H-AFKLLGRIIHHVGNFV[Dopa]GFSHVF-OH) | 8 µM and 23 µg/mL | > 128 µM and 371 µg/mL |
| H-LFKLLGKIIHHVGNFVHGFSHVF-NH2 | 8 µM and 23 µg/mL | > 128 µM and 368 µg/mL |
| H-VFQFLGRIIHHVGNFVHGFSHVF-NH2 | 128 µM and 344 µg/mL | > 128 µM and 344 µg/mL |

The next lines start with the values.

| MIC (Enterobacter cloacae [1]) | MIC (Enterobacter cloacae [2]) | Molecule |
| --- | --- | --- |
| 11 µg/mL | 348 µg/mL | H-FLRFIGSVIHGIGHLVHHIGVAL-NH2 |
| 4 µM and 4.9 µg/mL | 4 µM and 4.9 µg/mL | H-GIGKFLHSAKKFGKAFVGEIMNS-NH2 |
| > 128 µM and 341 µg/mL | > 128 µM and 341 µg/mL | H-VFQFLGKIIHHVGNFVHGFSHVF-NH2 |
